This data set in a line: Toxicity liver stage against HepG2, at 10uM. It is filed as cell-based. Set-up: test concentration 10 uM, cell line HepG2-A16-CD81EGFP. The settings on record: human, HepG2-A16-CD81EGFP cells; read-out: INHIBITION
The gist of the method:
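Uninfected HepG2-A16-CD81EGFP cells, 3 × 10^3 per well, 1536-well, plated on prespotted compound at 10 μM final, parasite-free screening media added to match infected plates; puromycin 10 μM positive, DMSO 0.5% negative; run in parallel with 48 h PbLuc assay at 37 °C, 5% CO2; viability by CellTiter-Glo luminescence, normalized to controls.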
For the compound `NC(=O)Cn1ccc(O)c(Cc2ccc(Cl)cc2Cl)c1=O`, the cytotoxicity at 10 µM was 8.85%. With `Cc1nc(C)c(CN2CCOC[C@H](Oc3ccccc3)C2)s1` the figure was 7.53%; with `Nc1nc2c(c3c1C(=O)NC3=O)CCCC2`, 10.2%.

With `O=C(CNC(=O)c1cnccn1)Nc1ncc[nH]1`, the cytotoxicity at 10 µM was -43.4%.

Consider `O=C1CSC(c2ccc(F)c(Cl)c2)c2c(n(C3CCOCC3)[nH]c2=O)N1` (stereo unspecified), for which the cytotoxicity at 10 µM was 3.4%. In the case of `CC(=O)Nc1cccc2c1ccn2CC(=O)Nc1n[nH]c(CC(C)C)n1` it was -0.473%. Consider `Cc1cc(=O)[nH]c(-n2nc(C)c(CCC(=O)NCc3cccs3)c2C)n1`, for which the cytotoxicity at 10 µM amounted to 10.3%.

Consider `Cc1cc(S(=O)(=O)N2CCC(N3CCC(O)C3)CC2)c(Cl)cc1Cl` (stereo unspecified), for which the cytotoxicity at 10 µM turned out to be 0.944%.

`O=C(NC[C@H]1C[C@@H]2CN(C(=O)c3ccno3)C[C@@H]2O1)C1CCC1`: the cytotoxicity at 10 µM is -5.21%. With `Cn1cnc2c1C(C(=O)N1CCCO1)N(C(=O)c1ccccc1)CC2` (stereo unspecified) the figure was -0.234%; with `COCC(=O)N1CCC2(CC1)CC(OC)CO2` (stereo unspecified), -1.56%; with `CN(C)CC(=O)N1CCc2ncnc(-c3ccsc3)c2CC1`, -12.3%. In the case of `CCN1CC2(CC1=O)CN(C(=O)c1cccs1)CCN(C(=O)N(C)C)C2` (stereo unspecified) it was 2%.

For the compound `O=C(Nc1cnn(COc2ccc(F)cc2Cl)c1)C1CC1`, the cytotoxicity at 10 µM was -10.6%.

As for `Cc1nnc(SCC(=O)NCc2ccc3c(c2)CCC(=O)N3)s1`, the cytotoxicity at 10 µM is -5.03%. With `Cc1cccc(Nc2ccc(C3CCCCN3)cn2)n1` (stereo unspecified) the figure was -1.93%. With `Cc1csc(NC(=O)c2cnc(C3CCCN(C)C3)cn2)n1` (stereo unspecified) the figure was -21.3%. With `O=C(c1cnccn1)N1CCCC(Cc2cccc3ncccc23)C1` (stereo unspecified) the figure was 12%. In the case of `COc1cc(CNc2cnn(C(C)(C)C)c(=O)c2Cl)ccn1`, the cytotoxicity at 10 µM was determined as 55.9%. With `Cc1ccc(-c2nc(CC(=O)NCC3CCOC3)cs2)o1` (stereo unspecified) the figure was -43%; with `Cc1nc(-c2ccccc2)ccc1C(=O)N1CCN(CCO)CC1`, -53.9%; with `CC(C)C(NCc1ccc(Cn2cncn2)cc1)c1ccc(F)cn1` (stereo unspecified), -0.593%. In the case of `Cn1ccc(N2CCCC(NC(=O)c3ccsc3)C2=O)n1` (stereo unspecified) it was -3%; in that of `Cc1cnn(C2CN(CC(O)COc3ccc(C#N)cc3)C2)c1` (stereo unspecified), 1.81%.

As for `N#Cc1ccc(NCC(=O)Nc2ncn(Cc3cccnc3)n2)cc1`, the cytotoxicity at 10 µM is 7.65%. In the case of `N#Cc1csc(CN(CC(=O)N2CCCC2)CC2CCCO2)c1` (stereo unspecified) it was -6.26%; in that of `COc1ccc(CNC(C)c2ccc(Cl)c(Cl)c2)c(OC)c1OC` (stereo unspecified), 14.2%.

As to `Cc1[nH]ncc1CCCNC(=O)Nc1ccc2c(c1)OC1(CCCC1)O2`, the cytotoxicity at 10 µM amounted to 18.6%.

Take `Cc1noc(C)c1CN1CCC(c2nc3cc(Cl)ccc3o2)CC1`: the cytotoxicity at 10 µM is -4.22%. In the case of `O=S(=O)(NCCCN1CCCC1)c1cc(F)cc(F)c1` it was 8.84%; in that of `CCOCCC1(C(=O)N2CCCC(c3ncc[nH]3)C2)CCCC1` (stereo unspecified), -1.7%; in that of `Cc1ccsc1CN(C)c1nc2c(cnn2C(C)(C)C)c(=O)[nH]1`, 33.3%. In the case of `N#Cc1nccnc1N1CCC(OCCCc2ccccc2)C1` (stereo unspecified) it was 4.31%. With `CCCN(CCC)S(=O)(=O)c1cc(NC(C)=O)ccc1C` the figure was -148%; with `CCOc1ccc(OCC)c(NCc2cc(C)on2)c1`, -40.1%; with `FC(F)(F)c1cccc(N2CCC(NCc3cccnc3)CC2)c1`, -64.5%. As to `Cc1cc(NC(=O)NC2CCN(C(C)C)CC2)c2ncccc2c1`, the cytotoxicity at 10 µM was 9.67%. In the case of `Cn1cc(CCNCC2CNc3ccnn3C2)cn1` (stereo unspecified) it was 3.34%; in that of `Cc1cccc(NCc2ncc(C(C)(C)C)o2)c1`, 24.3%; in that of `COc1ccc(C(C)N2CCC(CNC(C)=O)CC2)cc1Cl` (stereo unspecified), -51.5%. As to `O=C(CCc1ccccc1)N1CCCCC1C1OCCO1` (stereo unspecified), the cytotoxicity at 10 µM was -45.1%. With `COc1ncccc1CN1Cc2nccn2CC(CN2CCCC2)C1` (stereo unspecified) the figure was -103%. In the case of `O=C(CC1CC1)N[C@@H]1CN(C(=O)c2ccoc2)C[C@@H]2CCCO[C@@H]21` it was -104%. With `COCC(=O)N1CCCC2(CCN(c3ccccc3)C2=O)C1` (stereo unspecified) the figure was -74.3%; with `CC(C)Nc1ncnc2c1CCN(C(=O)c1ccc[nH]1)CC2`, -77.6%; with `CCC1=N[C@@]2(CC[C@@H]3CN(C(=O)NCc4ccccc4C)C[C@@H]32)C(=O)N1`, -71.1%.

Regarding `O=S(=O)(c1ccccc1)N1CCC2(CCCN2CC2CCCC2)C1` (stereo unspecified), the cytotoxicity at 10 µM came to 4.4%. In the case of `COc1ccc(C)cc1-n1c(COC(C)C)n[nH]c1=O` it was 6.42%; in that of `Cn1ncc(N2CCOC(CCNC(=O)NC(C)(C)C)C2)cc1=O` (stereo unspecified), 22.6%.

`CCc1ccc(CCNc2ncnc3c2CCN(C(=O)C2CC2)C3)cc1`: the cytotoxicity at 10 µM was 36.9%. In the case of `O=C(CCn1cncn1)N1CCCC(CO)(CCCc2ccccc2)C1` (stereo unspecified), the cytotoxicity at 10 µM is 4.25%. In the case of `c1cc(-c2nc3c(c(NCCn4ccnn4)n2)CCNCC3)ccn1` it was -56.4%; in that of `CN1CCCC1CCn1ccnc1-c1ccc2ccccc2n1` (stereo unspecified), 0.0773%; in that of `CC(C)[C@@H]1CN(C(=O)c2ccc3c(c2)CCCO3)C[C@H]1NS(C)(=O)=O`, -6.53%. With `CCc1cn[nH]c1C1CCN(c2cc(C)c3ccc(OC)cc3n2)CC1` the figure was 18.7%; with `Cc1[nH]c2ccccc2c1CCNc1ncnc2c1CCNCC2`, -37.5%; with `COc1ccc(F)c(CN2CCCC(O)(CNCC(C)(C)C)C2=O)c1` (stereo unspecified), 12.2%. For `CCCn1ncc(C2CC(=O)NCc3nc4cc(C)ccn4c32)c1C` (stereo unspecified), the cytotoxicity at 10 µM is -3.21%.

With `Cn1ncc(N2CCC(CNC3CC(C)(C)CC(C)(C)C3)C2)cc1=O` (stereo unspecified), the cytotoxicity at 10 µM is -10.4%.

Regarding `CCN1CC2(CCC1=O)CCN(C(=O)C(O)c1cccc(Cl)c1)CC2` (stereo unspecified), the cytotoxicity at 10 µM is 0.636%. In the case of `CN(CC1(CO)CCCC1)c1nc2c(c(=O)[nH]1)Cc1ccccc1OC2` it was 11.7%. With `CSc1ncc(CNCC2(N3CCCCC3)Cc3ccccc3C2)cn1` the figure was 5.07%. Consider `CCc1nnc(CN(C)Cc2cccc(C(=O)Nc3nccs3)c2)o1`, for which the cytotoxicity at 10 µM was -2.97%.

In the case of `COC[C@@]12CC[C@@H](N3CCOCC3)C[C@H]1CCN(c1cc(C)ccn1)C2`, the cytotoxicity at 10 µM was -3.53%. In the case of `CC(C)c1ccc(NC2CCCN(Cc3ccncc3)C2)cc1` (stereo unspecified) it was -10.8%. With `CN(Cc1ccno1)C(=O)c1cccc(CC2CCNCC2)c1` the figure was -15.9%. With `CN(CC1(CO)CC1)C(=O)C1CCC(=O)N(Cc2ccc(Cl)cc2)C1` (stereo unspecified) the figure was -5.14%; with `CC[C@H](C)[C@@H](CO)NC(C)Cc1ccc(Cl)cc1` (stereo partly specified), -10.6%. In the case of `Cc1cccc(C2CC(=O)Nc3c2c(=O)[nH]n3C(C)C)c1` (stereo unspecified), the cytotoxicity at 10 µM was -3.33%. As for `CC(=O)Nc1cccc(-c2ccccc2CCN)c1`, the cytotoxicity at 10 µM was -5.85%. With `CCn1nc(C)c(CCNC(=O)c2cccc(-n3cccn3)c2)c1C` the figure was -12.9%; with `CCCOC(C)Cn1ccc2[nH]c(=O)c(C#N)cc2c1=O` (stereo unspecified), 7.39%. With `CCCc1cc(CNC2CCN(c3cc(C)nc(N)n3)CC2)on1` the figure was -6.17%. With `CCN(CC)CCCN1CCN(c2nc(C)cnc2C)CC1` the figure was -31%; with `Nc1cc2c(nn1)CCN(C(=O)CCCC1CCCCC1)C2`, -0.0113%.

`CCNc1cc2c(nn1)CCN(C(=O)c1cc3cccc(C)c3o1)C2`: the cytotoxicity at 10 µM was -8.06%. With `CCc1nc(C2CCCN2Cc2noc(Cc3ccccc3)n2)no1` (stereo unspecified) the figure was 1.29%; with `CC(C)(C)n1cc(C(=O)N2CCN(Cc3ccccc3F)CC2)cn1`, 10.6%.

Consider `Cc1cc(N2CCC(Cc3ccccc3)CC2)nc(-c2ccncc2)n1`, for which the cytotoxicity at 10 µM was -2.68%. With `O=C(c1ccoc1)N1CCOC2(COCCN(CC3CC3)C2)C1` (stereo unspecified) the figure was 7.57%; with `Cc1cc(CN2C[C@@H]3CCCO[C@@H]3[C@H](N(C)C(C)C)C2)no1`, 2.44%; with `COc1ccc(CNC(C)c2cccc(Br)c2)c(OC)c1OC` (stereo unspecified), 9.75%. In the case of `COc1ccccc1CNC(C)c1ccc(-n2ccnc2)cc1` (stereo unspecified) it was 5.25%. With `CCc1ccc(S(=O)(=O)N2Cc3c(CN(C)C)nn(C)c3C2)cc1` the figure was -106%; with `CC(C)Nc1nc2c(cc1C(=O)NCC1CC1)CCN(CC1CC1)CC2`, 46.5%. For `CC(C)COCc1cncc2c1CCN(Cc1cnn(C)c1)C2`, the cytotoxicity at 10 µM is -7.96%. In the case of `O=C(Nc1cccc(CNCc2csc(Br)c2)c1)C1CC1` it was 7.97%; in that of `CC(C)N1CCCn2c(nc(CNC(=O)c3nccn3C)cc2=O)C1`, 2.84%.

Consider `c1ccc(COC[C@@H]2CCC[C@@]23CNCCO3)nc1`, for which the cytotoxicity at 10 µM was -105%. Turning to `CN(C)CCN1C(=O)CC[C@@H]2[C@H]1CCN2C(=O)c1ccc(C#N)cc1`, the cytotoxicity at 10 µM is -7.82%. With `c1cncc(N2CCCn3nnc(CN4CCCCC4)c3C2)c1` the figure was 1.24%; with `O=C(c1cc(C2CC2)on1)N1C[C@@H]2COC[C@]2(COc2cccnc2)C1`, -89.7%. With `Cn1nccc1-c1nc2c(cc1C(=O)O)CCN(C(=O)C1CC1)CC2` the figure was -143%. With `Fc1cnc(N2CCOC3(CCN(Cc4ccsc4)CC3)C2)nc1` the figure was 2.6%. Take `CCNCCc1nc2cc(F)ccc2[nH]1`: the cytotoxicity at 10 µM was found to be 5.18%.

`COC1[C@@H]2CC[C@H]1CN(c1nc(C)nc3sccc13)C2` (stereo partly specified): the cytotoxicity at 10 µM came to 34%.
